From ChEMBL document CHEMBL4513216, “Probing the Open Global Health Chemical Diversity Library for Multistage-Active Starting Points for Next-Generation Antimalarials” (ACS Infect Dis, 2020)

Test: Toxicity liver stage against HepG2, at 10uM
Type: cell-based
Set-up: test concentration 10 uM, cell line HepG2-A16-CD81EGFP
Conditions: human, HepG2-A16-CD81EGFP cells; read-out: INHIBITION
In short: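 Uninfected HepG2-A16-CD81EGFP cells, 3 × 10^3 per well, 1536-well, plated on prespotted compound at 10 μM final, parasite-free screening media added to match infected plates; puromycin 10 μM positive, DMSO 0.5% negative; run in parallel with 48 h PbLuc assay at 37 °C, 5% CO2; viability by CellTiter-Glo luminescence, normalized to controls.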

Compound	cytotoxicity at 10 µM
c1ccc(Cc2nc(CNC3CCC4(CCNCC4)CC3)no2)cc1	-17%
COCCN1Cc2ccccc2C2(CCN(C(=O)c3ccco3)CC2)C1	5.85%
Cc1nc(CCN2CCCCC2)n(-c2ccc(F)cc2)n1	-2.23%
CNc1nc(CNC(=O)Nc2cccc(COCCOC(C)C)c2)cs1	8.77%
COc1cccc(C(=O)NS(=O)(=O)c2cccc(C#N)c2)c1	-6.12%
COc1cc(OC)cc(-c2cc(N)on2)c1	7.79%
Cc1cccc(CN2C[C@@H]3CN(C(=O)c4cnccn4)C[C@@H]3C2=O)n1	3.14%
COCC1CCN(C(=O)c2cccc(S(=O)(=O)NC3CCCC3)c2)C1 (centres undefined)	10.8%
Cc1noc(C)c1CN1CCC(N(C)Cc2nnc(C3CC3)n2C)C1 (centres undefined)	-4.03%
COc1ccc(CN2CCC(C(N)=O)C2)c(Br)c1OC (centres undefined)	5.15%
O=C(c1ccc(-n2cc(Br)cn2)cc1)N1CCN(c2cnccn2)CC1	1.52%
COC1CCN(C(=O)COC(C)=O)CC(=O)N(C)c2ccccc21 (centres undefined)	3.17%
O[C@@]1(CNCCCNc2cccnc2)CCCN2CCCC[C@@H]21	-3%
CCOCCNS(=O)(=O)c1ccc2c3c1CCCN3C(=O)CO2	7.9%
CC(C)=CCN1C[C@@H]2CC[C@H]1CN(C(=O)c1ccc3c(c1)OCO3)C2	-0.988%
CN(Cc1csc(-c2cccs2)n1)C(=O)CCn1ccc(=O)[nH]c1=O	4.71%
Cn1cc(-c2cnc3n2CCC32CCN(S(=O)(=O)C3CC3)CC2)cn1	-139%
CC(CO)CN(Cc1ccccc1)Cc1c[nH]cn1 (centres undefined)	6.04%
Cc1nnc2n1CCN(CC(=O)N1CCc3ccccc3C1)C2	-9.27%
O=C(Cn1ncc2c(c1=O)CCCC2)Nc1cccc2[nH]ccc12	3.16%
O=C1NCCCC12CCN(Cc1ccc(-c3ccccc3)s1)C2 (centres undefined)	16.9%
Cc1ccc(Br)cc1NC(=O)NCC(O)CO (centres undefined)	12.9%
COc1ccccc1CNC(=O)C(C)N1CC(n2nc(C)cc2C)C1 (centres undefined)	7.54%

Compound	cytotoxicity at 10 µM
Cc1cccc(OCCC(=O)N(C)CCC#N)c1C	0.666%
COCCCNC(=O)COc1ccccc1C(F)(F)F	14.7%
O=C(COC1CCCC1)NS(=O)(=O)c1ccc2c(c1)OCCCO2	-15.3%
COCCN1CCC2(CC1)CC(c1cccnc1)CO2 (centres undefined)	-3.21%
CCC1CN(CCNS(C)(=O)=O)c2ccccc2O1 (centres undefined)	-2.67%
O=C(Cc1ccc(-n2cnnn2)cc1)Nc1nncs1	5.47%
CCN1CCC2(CC1)C(=O)N(c1ccc(C)nc1)CCN2CC(C)C	16.4%
CNc1cc(C2CCCN2C(=O)CCc2cnn(C)c2C)ccn1 (centres undefined)	5.98%
CCS(=O)(=O)N1CC[C@H]2CO[C@H](CN(C)C)[C@H]2C1	-72%
CCOC(=O)c1coc(N2CCN(Cc3cccc(OC)c3)C(=O)C2)n1	-1.83%
CN(C)CC1CN(Cc2nc(-c3cccnc3)no2)CCO1 (centres undefined)	-2.03%
Cc1nn(C)c(C)c1C(=O)N1CCN(c2ccncc2Cl)CC1	-2.25%
Cc1noc(C2CCCN(C(=O)c3ccc(Br)o3)C2)n1 (centres undefined)	1.73%
COc1cccc(OCCc2nnc(NC(C)=O)s2)c1	4.84%
O=C(NCCc1cccnc1)c1nc2c(s1)CCCN2C(=O)C1CC1	-91.5%
COc1cccc(CC(=O)N2CCC(O)(C(F)(F)F)C2)c1 (centres undefined)	1.16%
COc1cc(C2(C(=O)N3CCN(CC(C)(C)O)CC3)CC2)ccc1C	-0.0264%
CC1CCN(c2nc(O)cc(C3CC(=O)N(C4CCCCC4)C3)n2)CC1 (centres undefined)	3.81%
O=C(NCCCSC1CCCCC1)C1NCCc2[nH]cnc21 (centres undefined)	-0.283%
Cc1cc(Cc2ccc(S(=O)(=O)N3CCSCC3)cc2)c(=O)[nH]n1	-10%
N#Cc1cc(C(F)(F)F)ccc1NCC1CCS(=O)(=O)CC1	10.2%
COc1ccc(OC)c(-n2cnnc2CCN)c1	9.83%
CC(C)(C)c1ncc(C(=O)NCCn2ccnc2)s1	3.39%

Compound	cytotoxicity at 10 µM
CC(=O)N1CCCC1c1nc(C)cc(-c2ccc(F)cc2)n1 (centres undefined)	9.88%
CCc1nnc2n1CCN(C(=O)c1cc(C)n(-c3ccccc3)c1C)C2	-8.7%
C[C@@H]1CN(C(=O)CCN2CCOCC2)CC[C@]1(C)O	-0.51%
NC(=O)C(NCc1nn(-c2ccccc2)c2c1CCC2)c1ccccc1 (centres undefined)	-5.86%
c1ccc(COc2cccc(CNC3CCc4ncnn4C3)c2)cc1 (centres undefined)	-13.7%
Cc1ccn(-c2ccc(NCc3cccnc3N3CCCCC3)nn2)n1	3.09%
Cc1nsc(NC2CCN(c3ccccc3OC(F)F)C2=O)n1 (centres undefined)	2.14%
Cc1nc(CO[C@H]2CN(C(=O)c3cccn3C)[C@@H]3COC[C@H]23)cs1	-112%
Cc1nc(N(C)C)nc(C)c1NS(=O)(=O)c1ccc(OC(F)(F)F)cc1	7.23%
CCOC(=O)[C@]12CCCN(Cc3cccs3)C[C@H]1CN(C(C)=O)C2	4.13%
CC(C(=O)N(Cc1ccccc1)CC(F)(F)F)S(C)(=O)=O (centres undefined)	11%
Fc1cnc(N2CCC3(CC2)CN(Cc2cccs2)CCO3)nc1	12.4%
CN(CCc1ccccc1)Cc1nc(Cc2cccc(F)c2)no1	0.276%
Cc1cnn(CC2CN(Cc3nc4ccccc4c(=O)[nH]3)CCO2)c1 (centres undefined)	-7.62%
Cc1ccc(C(=O)NCC(O)CN2CCCC2=O)c(C)c1 (centres undefined)	-6.68%
CCNc1cc2c(nn1)CCN(C(=O)c1ccc3c(c1)OCO3)C2	-13.5%
Cc1nc(CC(=O)NS(=O)(=O)c2cccc3cnccc23)cs1	5.75%
CNC(=O)N1CCc2nc(C(=O)Nc3cccnc3)sc2CC1	1.99%
COCCNC(=O)CCn1ncc2c(Cl)cccc21	10.5%
CCc1nc(-c2ccc(NC(=O)N3CCC4(CC3)OCCO4)cc2)no1	7.27%
COC(=O)c1cccc(C2CNCCN2C)c1 (centres undefined)	0.5%
Cc1ccc(C(C)NC(=O)Nc2ccccc2CN2CCOCC2)o1 (centres undefined)	3.25%
Cc1oncc1NS(=O)(=O)c1c[nH]c2ncccc12	-7.49%

Compound	cytotoxicity at 10 µM
Cc1cc(CS(=O)(=O)NC2CCCCC2)on1	2.92%
Cc1c(C(=O)N2CCOCC2)nnn1-c1ccc2ncccc2c1	-4.87%
Cc1ncccc1CNC(CCO)C1CCCCC1 (centres undefined)	-41.8%
COc1ncc(C)cc1NC(=O)CCc1ccccn1	-9.58%
CC(C)c1nnc2n1CCN(C(=O)c1ccc3c(c1)COC3)C2	-6.22%
Cc1cc(C)c(CNc2ncnc3c2cnn3C)c(=O)[nH]1	8.63%
Cn1c(NCC(O)c2ccccc2F)c(C#N)c(=O)n(C)c1=O (centres undefined)	-12.5%
O=C1CCN(C(=O)NCCc2c[nH]c3ccc(Cl)cc23)CCN1	4.26%
CC1C(=O)NCCN1CCOc1ccc(C#N)cc1 (centres undefined)	2.29%
Cc1ccc(F)cc1S(=O)(=O)NCc1cccc(CS(C)(=O)=O)c1	-10.6%
OCC1(CC2CC2)CCCN(Cc2ccc(C(F)(F)F)nc2)C1 (centres undefined)	-5.96%
CC(C)Cc1cc(NC(=O)N2CCC(Oc3cccnc3)C2)n(C)n1 (centres undefined)	-4.71%
Cc1ccc(Cn2cc(C)c(N)n2)cc1	-0.751%
O=C(NCc1cccnc1)NCC(O)c1ccccc1C(F)(F)F (centres undefined)	1.5%
C/N=C1\c2cc3cc(OC)ccc3n2CCN1Cc1ccccc1	80.4%
Cn1cc(CN2CCCC(Cn3cc(CCCO)nn3)C2)cn1 (centres undefined)	-3.51%
Cc1nc(CCCNC(=O)Nc2ccc(F)cc2F)n[nH]1	-2.9%
Cc1nc(C)n(CC2CCCN(Cc3nnc(C(C)(C)C)o3)C2)n1 (centres undefined)	-11%
O=C(Cc1ccc2c(c1)OCO2)N1CCCN(c2ccccc2)CC1	-2.84%
CCC(C)(C)C(=O)Nc1ccc2ccn(CC(=O)NC)c2c1	4.19%
COc1ccc2c(c1)OCC(CNC(=O)CCc1c(C)n[nH]c1C)C2 (centres undefined)	-48.5%
Cc1nc(NC2CCOCC2)cc(C2CCN2S(C)(=O)=O)n1 (centres undefined)	2.31%
CCOCCC(=O)NCc1ccnc(NC2CC2)c1	0.545%

Compound	cytotoxicity at 10 µM
Cc1noc2nc(C3CCN(Cc4ccncc4)CC3)cc(C(F)F)c12	6.54%
O=C(c1cccs1)N1CCc2nnc(COc3cncnc3)n2CC1	8.13%
CN(C)c1ccc(CNC(=O)NCCc2cn3ccccc3n2)cn1	-3.06%
CC(NS(=O)(=O)N(C)C(C)C)C(=O)N(C)C (centres undefined)	7.95%
Cc1ccc(N2CCC(C(O)c3cccs3)CC2)nn1 (centres undefined)	-49.1%
Cc1ccnc(N2CCC(C(N)=O)CC2)n1	-18.3%
O=c1oc(-c2ccc(F)cc2)nn1CN1CCSCC1	0.449%
O=C(O)c1cc2c(nc1-c1ccsc1)CCN(C(=O)C1CC1)CC2	14.4%
NS(=O)(=O)N1CCC(C(=O)Nc2cccc(OC(F)F)c2)CC1	-9.5%
c1nc(CNC2CCOCC2)c2n1CCCN(CC1CC1)C2	-69.1%
CCn1ccc2cc(NC(=O)CC3CCCO3)ccc21 (centres undefined)	2.5%
Cc1cnccc1N1CCCN(C(=O)CCn2ccnc2C)CC1	-6.32%
CCCC1CCCN(C(=O)CCn2cccn2)CC1 (centres undefined)	-9.48%
O=C(Cn1ccc(=O)[nH]c1=O)Nc1ccccc1F	-0.691%
COCC(=O)NCCc1ccc(Cl)s1	13.4%
Cn1cc(CN2CCC(c3ccncc3)CC2)cn1	0.26%
Cc1noc(C2CCCN(C(=O)c3cncc(Br)c3)C2)n1 (centres undefined)	-1.82%
Cc1cc(-c2cnc(N(C)C)nc2C2CCCCN2C(=O)C2CC2)on1 (centres undefined)	0.095%
CC(O)CN1CCC(CN(C)CC(=O)NC(C)C)CC1 (centres undefined)	-2.32%
COCCOCCC(=O)N1CCC(c2ccccc2C)C1 (centres undefined)	-9.46%
Cc1cccc(CN2CCC(c3nccn3CC(N)=O)CC2)n1	-5.41%
COCCCNC(=O)Cc1cc(-c2ccccc2)on1	-7.39%
